{
  "source": "ChEMBL document CHEMBL3600315",
  "about": "“Molecular modeling based approach, synthesis, and cytotoxic activity of novel benzoin derivatives targeting phosphoinostide 3-kinase (PI3Kα)” (Bioorg Med Chem Lett, 2015)",
  "note": "The source made the active and inactive calls. No cut-off for these calls is given here.",
  "data": [
    {"system": "HCT-116", "assay": "Induction of apoptosis in human HCT116 cells assessed as increase in caspase-3 activity at 700 uM after 24 hrs by DEVD-pNA substrate-based colorimetric assay relative to control", "assay_type": "functional, cell-based", "summary_of_the_method": "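HCT116 cells were incubated with each compound for 24 or 48 h. Caspase-3 enzyme activity was measured relative to untreated control cells. Values are means of two independent experiments, with P < 0.05 taken as significant.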", "values": [
      {"smiles": "O=C(OC(C(=O)c1ccccc1)c1ccccc1)c1ccc(F)cc1", "note": "(stereo unspecified)", "Activity": "Active"},
      {"smiles": "O=C(OC(C(=O)c1ccccc1)c1ccccc1)c1cccc(F)c1", "note": "(stereo unspecified)", "Activity": "Active"},
      {"smiles": "COc1ccc(C(=O)C(O)c2ccc(OC)cc2)cc1", "note": "(stereo unspecified)", "Activity": "Active"},
      {"smiles": "O=C(OC(C(=O)c1ccccc1)c1ccccc1)c1ccccc1F", "note": "(stereo unspecified)", "Activity": "Active"},
      {"smiles": "O=C(OC(C(=O)c1ccccc1)c1ccccc1)c1ccc([N+](=O)[O-])cc1", "note": "(stereo unspecified)", "Activity": "Active"},
      {"smiles": "O=C(OC(C(=O)c1ccccc1)c1ccccc1)c1ccc(Cl)cc1", "note": "(stereo unspecified)", "Activity": "Active"}
    ]}
  ]
}
